These results are taken from ChEMBL document CHEMBL1142004, “Dipeptidyl aspartyl fluoromethylketones as potent caspase inhibitors: peptidomimetic replacement of the P2 alpha-amino acid by a alpha-hydroxy acid” (Bioorg Med Chem Lett, 2005).

One assay has as its system HeLa. The assay can be described thus: Concentration tested for 50% of TNF- alpha induce HeLa cell protection was determined. The class given is functional, cell-based. The conditions noted are these: Homo sapiens. The method, boiled down:
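HeLa cells were treated with TNF-α to induce apoptosis, with inhibitor present. Viability was quantified by calcein AM uptake. The value is the inhibitor concentration giving 50% cell protection.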

The subject of assay [1] is Mus musculus. As to the kind of experiment: Survival of mice with 10 mg/kg of compound treatment after induction of apoptosis by anti-Fas antibody at 24 hr (n=6). It counts as functional. In outline: (§1)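 Mice received an IV injection of anti-Fas monoclonal antibody; untreated controls received 8 µg. Five minutes later they received an IV dose of inhibitor in an aqueous vehicle containing 50 mM Tris–HCl, or vehicle alone. Six mice per group. Survivors were counted at 1, 3, 6 and 24 h and at 3 days, when the experiment ended, and reported as a percentage of each group.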

Assay [2] in a line: Inhibitory concentration against Caspase-1.
A short description of assay [3]: Inhibitory concentration against Coagulation factor X. In outline: (§2)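 Isolated-enzyme inhibition assays (calpain-1, cathepsin B, factor Xa) tested inhibitor at concentrations up to 100,000 nM. The read-out was IC50.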
A further assay has as its target T1, Caspase-7 (Homo sapiens, UniProt P55210).
T1 sequence (P55210 whole entry): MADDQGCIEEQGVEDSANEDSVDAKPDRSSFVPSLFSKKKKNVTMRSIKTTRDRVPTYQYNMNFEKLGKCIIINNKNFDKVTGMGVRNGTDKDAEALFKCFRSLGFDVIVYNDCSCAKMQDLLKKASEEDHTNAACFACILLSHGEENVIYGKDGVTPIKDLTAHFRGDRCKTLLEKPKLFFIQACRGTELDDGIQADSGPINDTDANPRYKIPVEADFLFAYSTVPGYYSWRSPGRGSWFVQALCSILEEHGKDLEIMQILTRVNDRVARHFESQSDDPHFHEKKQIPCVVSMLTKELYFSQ
The assay can be described thus: Inhibitory concentration against Caspase-7.

Assay [4] concerns Mus musculus. The assay can be described thus: Survival of mice with 1 mg/kg of compound treatment after induction of apoptosis by anti-Fas antibody at 3 hr (n=6). It counts as functional. In outline: as §1
The subject of assay [5] is Mus musculus. As to the kind of experiment: Survival of mice with 1 mg/kg of compound treatment after induction of apoptosis by anti-Fas antibody at 3 days(n=6). The class given is functional. The note with it: 72 h. The method, boiled down:
as §1

Assay [6] relates to Mus musculus. The assay can be described thus: Survival of mice with 0.25 mg/kg of compound treatment after induction of apoptosis by anti-Fas antibody at 3 hr (n=6). It counts as functional. In outline:
as §1

In assay [7] the test system is Mus musculus. As to the kind of experiment: Survival of mice with 0.25 mg/kg of compound treatment after induction of apoptosis by anti-Fas antibody at 1 hr (n=6). It counts as functional. The method, boiled down: as §1
Assay [8] is described as follows: Inhibitory concentration against Cathepsin B. In outline:
as §2

The subject of assay [9] is Mus musculus. As to the kind of experiment: Survival of mice with 1 mg/kg of compound treatment after induction of apoptosis by anti-Fas antibody at 6 hr (n=6). It counts as functional. The method, boiled down:
as §1

The subject of assay [10] is Mus musculus. As to the kind of experiment: Survival of mice with 10 mg/kg of compound treatment after induction of apoptosis by anti-Fas antibody at 6 hr (n=6). The class given is functional. The method, boiled down:
as §1

The subject of assay [11] is Mus musculus. The assay can be described thus: Survival of mice with 0.25 mg/kg of compound treatment after induction of apoptosis by anti-Fas antibody at 6 hr (n=6). It counts as functional. In outline:
as §1

A further assay addresses T2, Caspase-3 (Homo sapiens, UniProt P42574).
T2 sequence (P42574 whole entry): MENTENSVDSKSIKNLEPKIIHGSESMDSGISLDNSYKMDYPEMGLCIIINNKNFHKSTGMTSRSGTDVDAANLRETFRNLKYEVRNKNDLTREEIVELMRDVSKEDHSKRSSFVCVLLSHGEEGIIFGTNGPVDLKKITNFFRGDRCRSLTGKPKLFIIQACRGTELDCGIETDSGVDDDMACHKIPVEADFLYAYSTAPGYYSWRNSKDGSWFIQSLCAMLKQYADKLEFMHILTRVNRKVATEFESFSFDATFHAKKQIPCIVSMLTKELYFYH
The assay can be described thus: Inhibitory concentration against human caspase-3.

For assay [12], the system named is Mus musculus. As to the kind of experiment: Survival of mice with 0 mg/kg of compound treatment after induction of apoptosis by anti-Fas antibody at 3 days(n=6). It counts as functional. The method, boiled down: as §1
In assay [13] the test system is Mus musculus. The assay can be described thus: Survival of mice with 0 mg/kg of compound treatment after induction of apoptosis by anti-Fas antibody at 1 hr (n=6). The class given is functional. In outline:
as §1

For assay [14], the system named is Mus musculus. The assay can be described thus: Survival of mice with 0 mg/kg of compound treatment after induction of apoptosis by anti-Fas antibody at 24 hr (n=6). The class given is functional. The method, boiled down:
as §1

The test system of assay [15] is Mus musculus. As to the kind of experiment: Survival of mice with 1 mg/kg of compound treatment after induction of apoptosis by anti-Fas antibody at 24 hr (n=6). It counts as functional. In outline: as §1
The target in a further assay is T3, Caspase-6 (Homo sapiens, UniProt P55212).
T3 sequence (P55212 whole entry): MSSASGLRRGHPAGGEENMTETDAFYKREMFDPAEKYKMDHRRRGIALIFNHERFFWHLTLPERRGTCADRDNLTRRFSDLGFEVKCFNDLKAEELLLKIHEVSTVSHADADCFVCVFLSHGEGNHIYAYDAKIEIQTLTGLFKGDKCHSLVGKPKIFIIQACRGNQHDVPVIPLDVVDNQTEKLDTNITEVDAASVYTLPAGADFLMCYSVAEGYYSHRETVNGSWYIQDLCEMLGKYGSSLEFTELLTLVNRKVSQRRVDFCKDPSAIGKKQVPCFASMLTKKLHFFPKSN
The assay can be described thus: Inhibitory concentration against Caspase-6.

The test system of assay [16] is Mus musculus. As to the kind of experiment: Survival of mice with 0 mg/kg of compound treatment after induction of apoptosis by anti-Fas antibody at 6 hr (n=6). The class given is functional. In outline: as §1
In assay [17] the test system is Mus musculus. The assay can be described thus: Survival of mice with 10 mg/kg of compound treatment after induction of apoptosis by anti-Fas antibody at 3 days(n=6). It counts as functional. The note with it: 72 h. The method, boiled down: as §1
Assay [18] relates to Mus musculus. As to the kind of experiment: Survival of mice with 0 mg/kg of compound treatment after induction of apoptosis by anti-Fas antibody at 3 hr (n=6). It counts as functional. In outline: as §1
For assay [19], the system named is Mus musculus. The assay can be described thus: Survival of mice with 10 mg/kg of compound treatment after induction of apoptosis by anti-Fas antibody at 3 hr (n=6). It counts as functional. The method, boiled down: as §1
The test system of assay [20] is Mus musculus. The assay can be described thus: Survival of mice with 10 mg/kg of compound treatment after induction of apoptosis by anti-Fas antibody at 1 hr (n=6). The class given is functional. The method, boiled down:
as §1

For assay [21], the target named is T4, Calpain-1 catalytic subunit (Homo sapiens, UniProt P07384).
T4 sequence (P07384 whole entry): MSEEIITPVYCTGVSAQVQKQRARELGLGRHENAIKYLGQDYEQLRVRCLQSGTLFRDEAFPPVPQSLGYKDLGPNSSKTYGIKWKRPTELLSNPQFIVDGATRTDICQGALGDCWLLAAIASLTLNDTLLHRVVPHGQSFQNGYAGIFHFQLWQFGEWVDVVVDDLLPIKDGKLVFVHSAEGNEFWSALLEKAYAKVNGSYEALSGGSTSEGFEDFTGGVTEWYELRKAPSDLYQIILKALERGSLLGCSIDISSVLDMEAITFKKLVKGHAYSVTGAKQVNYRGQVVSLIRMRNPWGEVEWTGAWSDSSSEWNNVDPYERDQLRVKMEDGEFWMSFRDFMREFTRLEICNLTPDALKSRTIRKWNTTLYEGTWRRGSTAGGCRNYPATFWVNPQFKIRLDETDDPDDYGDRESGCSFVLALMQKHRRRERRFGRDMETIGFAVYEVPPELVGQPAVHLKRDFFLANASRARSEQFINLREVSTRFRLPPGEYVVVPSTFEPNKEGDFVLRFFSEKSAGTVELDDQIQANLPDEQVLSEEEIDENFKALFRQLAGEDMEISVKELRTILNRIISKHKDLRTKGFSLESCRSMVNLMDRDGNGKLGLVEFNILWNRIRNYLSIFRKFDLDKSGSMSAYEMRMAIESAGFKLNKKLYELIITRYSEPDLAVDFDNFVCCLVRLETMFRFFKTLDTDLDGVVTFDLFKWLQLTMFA
As to the kind of experiment: Inhibitory concentration against Calpain 1. The method, boiled down: as §2

A further assay addresses Caspase-8 (Homo sapiens, UniProt Q14790). The assay can be described thus: Inhibitory concentration against Caspase-8.
The target in the next assay is T5, Caspase-9 (Homo sapiens, UniProt P55211).
T5 sequence (P55211 whole entry): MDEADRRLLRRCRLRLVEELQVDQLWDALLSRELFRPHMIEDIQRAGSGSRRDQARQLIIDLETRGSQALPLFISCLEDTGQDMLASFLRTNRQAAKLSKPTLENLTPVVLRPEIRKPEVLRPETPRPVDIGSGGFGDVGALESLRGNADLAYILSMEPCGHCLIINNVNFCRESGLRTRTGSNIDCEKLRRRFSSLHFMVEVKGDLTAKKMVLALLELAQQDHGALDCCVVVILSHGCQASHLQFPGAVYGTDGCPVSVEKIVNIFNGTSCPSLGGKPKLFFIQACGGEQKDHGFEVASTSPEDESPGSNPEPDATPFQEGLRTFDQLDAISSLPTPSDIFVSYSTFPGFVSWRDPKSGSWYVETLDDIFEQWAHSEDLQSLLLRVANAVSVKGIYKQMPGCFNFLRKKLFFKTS
As to the kind of experiment: Inhibitory concentration against Caspase-9.

The test system of assay [22] is Mus musculus. As to the kind of experiment: Survival of mice with 0.25 mg/kg of compound treatment after induction of apoptosis by anti-Fas antibody at 24 hr (n=6). It counts as functional. In outline: as §1
The subject of assay [23] is Mus musculus. As to the kind of experiment: Survival of mice with 0.25 mg/kg of compound treatment after induction of apoptosis by anti-Fas antibody at 3 days(n=6). The class given is functional. The conditions noted are these: 72 h. In outline: as §1

Caspase-8, sequence (Q14790 217-374 limits assumed): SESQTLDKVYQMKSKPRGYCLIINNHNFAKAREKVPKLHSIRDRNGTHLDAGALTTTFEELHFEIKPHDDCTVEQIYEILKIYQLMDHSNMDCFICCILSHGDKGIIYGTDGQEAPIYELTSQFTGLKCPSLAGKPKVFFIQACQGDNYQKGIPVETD
Caspase-8, sequence (Q14790 385-479 limits assumed): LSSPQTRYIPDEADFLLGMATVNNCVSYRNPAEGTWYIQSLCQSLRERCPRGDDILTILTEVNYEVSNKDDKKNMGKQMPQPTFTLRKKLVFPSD

With `C[C@H](OC(=O)Nc1ccccc1)C(=O)NC(CC(=O)O)C(=O)CF` (some centres undefined), in the assay on HeLa, the Concentration is 1400 nM.
`CC(C)[C@H](OC(=O)Nc1ccccc1)C(=O)NC(CC(=O)O)C(=O)CF` (some centres undefined): the survival at 10 mg/kg worked out at 83% in the assay on Mus musculus [1]; 100% in the assay with Mus musculus [10]; 83% in the assay on Mus musculus [17]; 100% in the assay with Mus musculus [19]; 100% with Mus musculus [20]. The IC50 in [2] is 12 nM; in [3], > 100000 nM; on Caspase-7, 11 nM; in assay [8] it was > 100000 nM; at Caspase-3, 17 nM; against Caspase-6, 50 nM. Also, the IC50 is > 100000 nM in assay [21], 17 nM against Caspase-8 and 30 nM on Caspase-9. The survival at 1 mg/kg amounted to 100% with Mus musculus [4], 0% in the assay on Mus musculus [5], 100% in the assay on Mus musculus [9] and 50% with Mus musculus [15]. Further, the survival at 0.25 mg/kg turned out to be 100% in the assay on Mus musculus [6]; 100% in the assay on Mus musculus [7]; 0% in the assay on Mus musculus [11]; 0% in the assay on Mus musculus [22]; 0% with Mus musculus [23]. The compound also came in with a Concentration in the assay on HeLa of 200 nM. Further, the Survival in the assay with Mus musculus [12], with Mus musculus [13], in the assay with Mus musculus [14], with Mus musculus [16] and with Mus musculus [18] was 0% in each case.
`CC(C)[C@H](OC(=O)Nc1ccccc1)C(=O)NC(CC(=O)O)C(=O)COc1cc(C(F)(F)F)nn1-c1ccccc1` (some centres undefined) yielded a Concentration with HeLa of 1100 nM.
On the same count and under the same terms, the value for `CC(C)[C@H](OC(=O)Nc1ccccc1)C(=O)NC(CC(=O)O)C(=O)COC(=O)c1c(Cl)cccc1Cl` (some centres undefined) was 1000 nM; that for `CC(C)[C@H](OC(=O)Nc1ccc(Cl)cc1Cl)C(=O)NC(CC(=O)O)C(=O)CF` (some centres undefined) was 100 nM; that for `CC(C)[C@H](NC(=O)Oc1ccccc1)C(=O)NC(CC(=O)O)C(=O)CF` (some centres undefined) was 250 nM.

In general, IC50 refers to the midpoint of a concentration-inhibition curve. Read a high IC50 as a need for much substance.
